The subject of data set [1] is healthy elderly subjects. In words: Visual-verbal learning test. It is filed as in vivo, human. The settings on record: 4 mg oral, vs placebo. An outline of the steps: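 A 30-word list was presented. Immediate recall rounds assessed acquisition at 1.5 h postdose, followed by delayed recall and recognition. Subjects received oral 4 mg, 2 mg or placebo in a crossover design; single-occasion test. Analysed by mixed-model ANOVA with treatment and period as fixed factors and subject as random factor, comparing least-squares means with placebo.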

Data set [2] concerns healthy elderly subjects. Put plainly: Pupillometry. The class given is in vivo, human. An outline of the steps: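 Pupil images were taken with a digital camera and single flash. Pupil and iris diameters were measured horizontally in pixels, and the pupil/[…] diameter ratio was calculated for each eye. Oral 2 mg, 4 mg or placebo in a crossover design in healthy elderly subjects. Measured twice predose and at 1, 2.5, 4, 7 and 22 h. Mixed-model ANCOVA with baseline covariate against placebo.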

Data set [3] relates to healthy elderly subjects. Put plainly: Adaptive tracking test. The settings on record: for decrease in mean adaptive tracking test performance: vs placebo. The class given is in vivo, human. The gist of the method:
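Randomized, double-blind, placebo-controlled 3-way crossover in 12 subjects aged 65–80 years (MMSE ≥28). Single oral doses of 2 or 4 mg test compound or placebo, 1-week washout. Joystick pursuit task: the subject keeps a dot inside a randomly moving circle, whose speed rises with success and falls with failure. Tested twice predose and at 1, 2.5, 4, 7 and 22 h. Mixed-model ANCOVA with baseline covariate; least-squares means versus placebo.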

The target in a further data set is M1 mAChR. Particulars: read-out: equilibrium dissociation constant [Kd] for M1; cited from earlier work.
The test system of data set [4] is healthy elderly subjects. Put plainly: Saccadic and smooth pursuit eye movements. It is filed as in vivo, human. An outline of the steps:
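Subjects followed a horizontally moving target on a screen 58 cm away. The target moved continuously for smooth pursuit and jumped side to side for saccades, and movements were recorded by computer. Oral 2 mg, 4 mg or placebo in a crossover design in healthy elderly subjects; tests predose and at 1, 2.5, 4, 7 and 22 h. Mixed-model ANCOVA with baseline covariate.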

For data set [5], the system named is healthy elderly subjects. Put plainly: Population PK-PD model. The class given is in vivo, human.
A short description of data set [6]: Plasma pharmacokinetics, noncompartmental analysis. The class given is in vivo. Particulars: human, po. The gist of the method: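 K2-EDTA plasma underwent liquid-liquid extraction and LC-MS/MS: phenyl column, isocratic 0.025% NH4OH in 67% acetonitrile, positive MRM at m/z 312→143, deuterated internal standard. QC levels were 0.300, 1.50 and 8.00 ng/mL. Parameters were obtained by noncompartmental analysis.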

The next data set addresses M4 mAChR. The settings on record: read-out: equilibrium dissociation constant [Kd] for M4; cited from earlier work.
In data set [7] the test system is healthy elderly subjects. In words: N-back task. It is filed as in vivo, human. Particulars: vs placebo.
For data set [8] the following is noted: cited from earlier work.
The target in a further data set is M2 mAChR. The settings on record: read-out: equilibrium dissociation constant [Kd] for M2; cited from earlier work.
The nature of the next data set: Population PK model. Particulars: oral. The class given is in vivo, human. The gist of the method:
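Nonlinear mixed-effects modelling of plasma concentrations after oral 2 and 4 mg in healthy elderly subjects. 1-, 2- and 3-compartment models were explored, with or without absorption lag time and transit compartments. Between-subject and between-occasion variability were added bottom-up (P < .01). Age, sex, weight and BMI were tested as covariates (forward P < .01, backward P < .001). The final model had 2 compartments with linear elimination.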

Data set [9] concerns healthy elderly subjects. In words: Body sway. It is filed as in vivo, human. Particulars: 22 hours postdose. An outline of the steps:
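Crossover in healthy elderly subjects given oral 2 mg, 4 mg or placebo. Postural stability was measured with a body sway meter recording movement in a single plane over 2 minutes, with movements integrated. Measured twice predose and at 1, 2.5, 4, 7 and 22 h postdose. Analysis used mixed-model ANCOVA with time and treatment factors and the average baseline as covariate.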

The subject of data set [10] is healthy elderly subjects. Put plainly: Safety and tolerability. The settings on record: 2 and 4 mg oral. The class given is in vivo, human. The gist of the method:
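Safety was monitored through treatment-emergent adverse events, laboratory tests, vital signs and ECG during each period. Randomization gave the 4-mg dose only after the 2-mg study day had been completed. A snack was given within 30 minutes before dosing, and caffeine and nicotine were not allowed. Oral single doses with a 1-week washout.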

The target in another data set is M5 mAChR. The settings on record: read-out: equilibrium dissociation constant [Kd] for M5; cited from earlier work.
The test system of data set [11] is healthy elderly subjects. Put plainly: Finger tapping test. The settings on record: both doses (2 and 4 mg). The class given is in vivo, human. The gist of the method: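 Finger tapping with the index finger of the dominant hand on a computer space bar, as fast as possible. Each session had 5 trials of 10 s, and mean tapping rate and SD were analysed. Oral 2 mg, 4 mg or placebo in a crossover design; tests predose and at 1, 2.5, 4, 7 and 22 h. Mixed-model ANCOVA with baseline covariate.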

In data set [12] the test system is healthy elderly subjects. In words: Mismatch negativity auditory event-related potential. It is filed as in vivo, human. The settings on record: vs placebo. The gist of the method:
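Passive auditory oddball while subjects watched a silent movie. 750 tones were given (600 frequent, 150 deviant), each 150 ms at 75 dB, at a fixed 2 Hz rate. Event-related potential recorded by EEG. Healthy elderly subjects received oral 2 or 4 mg or placebo in a crossover design with repeated postdose sessions. Compared with placebo by mixed-model analysis.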

The target of another data set is M3 mAChR. The settings on record: read-out: equilibrium dissociation constant [Kd] for M3; cited from earlier work.
For data set [13], the system named is healthy elderly subjects. Put plainly: Visual analog scales. Particulars: both doses (2 and 4 mg). It is filed as in vivo, human. An outline of the steps: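 Bond and Lader visual analog scales rated alertness, mood and calmness, and nausea was rated on a 100-mm line. Oral 2 mg, 4 mg or placebo in a crossover design in healthy elderly subjects. Ratings were made repeatedly predose and up to 22 h postdose. Analysed by mixed-model ANCOVA with baseline covariate against placebo.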

Data set [14] concerns healthy subjects. Particulars: cited from earlier work.
For data set [15], the system named is healthy subjects. The settings on record: cited from earlier work. This is another data set of the same source.

Values joined by “and” are separate entries in the source; they are usually repeats but may differ in a detail not shown here. Identical values can stand only once. Like-named read-outs stand apart in the source and are kept apart here.

`OC(CCN1CCCCC1)(c1ccccc1)C1CC2C=CC1C2` (centres unmarked) [biperiden]: in the data set with healthy elderly subjects [1], the “VVLT second immediate recall round, fewer words recalled” value stood at 2.5 words and the “VVLT third immediate recall round, fewer words recalled” value was 2.9 words. For the same molecule, in the data set on healthy elderly subjects [2] (4 mg oral, vs placebo), the “pupil/iris ratio left eye, mean difference” value stood at 0.065 and the “pupil/iris ratio right eye, mean difference” value is 0.07341. In addition, the “pupil/iris ratio in both eyes, recovery” value in the data set on healthy elderly subjects [2] (22 hours postdose) was “not normalized 22 hours postdose”. For the same molecule, the “decrease in mean adaptive tracking test performance” value with healthy elderly subjects [3] (2 mg oral) is listed as 1.36 percentage point. In addition, in the data set with healthy elderly subjects [3] (4 mg oral), the “adaptive tracking, change compared with placebo” value is given as −2.1 percentage point; the “decrease in mean adaptive tracking test performance” value was 2.10 percentage point and 2.1 percentage point. Further, on M1 mAChR, the Kd – broadly, the free concentration of one partner at which half of the binding sites on the other are occupied at equilibrium, for simple one-to-one binding – is 0.48 ± 0.02 nM. Besides, the “smooth pursuit, effect” value in the data set with healthy elderly subjects [4] (2 mg oral, vs placebo) was “No significant effect”. Besides, the smooth pursuit decrease in the data set with healthy elderly subjects [4] (4 mg oral, vs placebo) was found to be 3.55 percentage point. For the same molecule, the “saccadic inaccuracy, peak velocity, or reaction time, effect” value in the data set on healthy elderly subjects [4] (both doses (2 and 4 mg) vs placebo) is recorded as “No significant effects”. Moreover, in the data set with healthy elderly subjects [5], the “adaptive tracking, linear concentration-effect slope” value is listed as −0.98 percentage point/ng/mL; the “n-back 0-back accuracy measure, drug effect” value is “No significant effect”; the “n-back 0-back reaction time, Emax” value is recorded as 288.5 milliseconds; the “n-back 0-back reaction time, Hill coefficient” value is 2.25. Besides, in the data set with healthy elderly subjects [5], the “n-back 1-back accuracy measure, linear drug effect slope” value is -0.011 ng⁻¹ mL⁻¹; the “n-back 1-back reaction time, linear drug effect slope” value is recorded as 16.18 ms/ng/mL; the “n-back 2-back reaction time, linear drug effect slope” value worked out at 11.08 ms/ng/mL. In [6] (2 mg), the AUC(0-t) (as a rule, exposure summed from dosing to a finite time, without extrapolation to infinity) is 18.4 ng·h/mL and the Cmax (commonly the maximum level reached in the sampled fluid or tissue) was 3.51 ng/mL. Also, in data set [6] (4 mg), the AUC(0-t) turned out to be 39.5 ng·h/mL, the concentration peaked (Cmax) at 7.45 ng/mL and the Tmax (usually the time at which the peak concentration occurs) is 2 h. The dissociation constant (Kd) at M4 mAChR is 2.4 ± 0.03 nM. Besides, in the data set on healthy elderly subjects [7] (2 mg oral), the “n-back reaction time and accuracy, change” value was “No significant change”. In the data set on healthy elderly subjects [7] (4 mg oral), the “n-back 0-back condition reaction time, mean difference” value came to 37.2 milliseconds; the “n-back 1-back condition reaction time, mean difference” value came out at 49.9 milliseconds; the “n-back 2-back condition accuracy, decrease” value is 0.06; the “n-back task reaction time increase” value is no more than 50 millisecond. Moreover, in data set [8] (assumed, oral ref 18), the bioavailability result was “approximately 33%”. In addition, in data set [8] (postdose, as stated for previous studies), the Tmax entry is given as “approximately 1 hour”. Further, the Kd on M2 mAChR was 6.3 ± 0.5 nM. The half-life (in general, the time needed for the level to fall by half in the phase considered) in the data set “Population PK model” (human, plasma) is 29.5 h. Further, in “Population PK model” (population PK estimate), the Absorption rate constant was 2.73 (BOV = 97.7%) /hour; the Clearance is reported as 78.06 (IIV = 172%, BOV = 12%) L/h/F; the Lag time is recorded as 0.54 (BOV = 75%) hours; the “Volume of distribution—central” value is on record as 491.40 (IIV = 79.5%) L/F. Moreover, the “body sway, recovery” value in the data set on healthy elderly subjects [9] is listed as “not normalized 22 hours postdose”. The tolerability result in the data set on healthy elderly subjects [10] is listed as “well tolerated”. The tolerability entry with healthy elderly subjects [10] (listed as Biperiden) is “very well tolerated”. On M5 mAChR, the dissociation constant Kd is 6.3 ± 0.1 nM. Moreover, the “tapping-test performance, change” value in the data set with healthy elderly subjects [11] is reported as “No significant changes”. Also, the “MMN latency at Fz, increase” value in the data set on healthy elderly subjects [12] (2 mg oral) is on record as 12.1 milliseconds. In addition, the “MMN latency at Fz, increase” value in the data set with healthy elderly subjects [12] (4 mg oral) was determined as 13.9 milliseconds. The Kd at M3 mAChR is 3.9 ± 0.1 nM. In addition, in the data set with healthy elderly subjects [13], the “VAS Bond and Lader subscales of mood, alertness, and calmness, change” value is “No significant changes”; the “VAS nausea scores, change” value was “No significant changes”.
With `CN1[C@@H]2C[C@@H](OC(=O)[C@H](CO)c3ccccc3)C[C@H]1[C@@H]1O[C@@H]12` [scopolamine], in the data set on healthy subjects [14], the “peak saccadic velocity, effect” value is on record as “concentration‐related decrease”.
As to `NC(=O)C(c1ccccc1)(c1ccccc1)[C@@H]1CCN(CCc2ccc3c(c2)CCO3)C1` [darifenacin], the “effect on body sway” value in the data set on healthy subjects [15] is recorded as “increase body sway”.

(Values after publication PMC8596596 (Journal of Clinical Pharmacology, 2021).)
